The nature of data set [1]: In vitro drug release by dialysis. Format: physicochemical. As to conditions: pH 2.0, 5.0 and 6.8, after 72 hours. In outline:
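Dialysis (MWCO 6–8 kDa): 2.5 mL of nanoparticle or free-drug solution (drug 0.2 mg/mL) against 10 mL medium. Media were 0.05 M glycine–HCl pH 2.0, 0.05 M phosphate pH 5.0 and 0.05 M phosphate pH 6.8, each with 1% ascorbic acid and 0.1% BHT. Stirred at 37°C for 72 h; 3.0 mL withdrawn at intervals and replaced. Drug measured by C18 HPLC at 420 nm. Run three times.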

Data set [2] deals with HT-29 cells. The data set can be described thus: In vitro cytotoxicity, MTT assay. Format: cell-based. As to conditions: Homo sapiens, HT-29, read-out: IC50 (half maximal inhibitory concentration). In outline: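 HT-29 cells were grown in RPMI-1640 with 10% FBS and 1% penicillin/streptomycin. They were seeded at 3–5×10^4 cells/well and cultured 24 h at 37°C in humid 5% CO2. Drug-loaded and blank nanoparticles were then tested by MTT, with absorbance read at 490 nm. Viability (%) = absorbance of treated cells / absorbance of untreated cells × 100. Triplicates; mean ± SD (n=3).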
(Tetrazolium dyes change colour on reduction, which living cells bring about.)

Data set [3] relates to HT-29 cells. The data set is described as follows: Intracellular uptake by fluorescence microscopy. Format: cell-based, Human. As to conditions: 7.5 μg/mL, 3 hours, 37°C. In outline: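 HT-29 cells were seeded at 2.5×10^4 cells/well and incubated overnight at 37°C in 5% CO2. They were exposed to free drug or drug-loaded nanoparticles at 7.5 μg/mL for 3 h at 37°C, with untreated and blank-nanoparticle controls. Cells were rinsed three times with 37°C PBS. Imaging used fluorescence microscopy with 420–490 nm excitation and 490–560 nm emission.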

Data set [4] is described as follows: In vivo oral administration and pharmacokinetics. As to conditions: plasma, 100 mg/kg. The arrangement: species or system rats.

≈ marks a conversion by molar mass, not a printed value.

What is called Cmax is the peak of the concentration-time curve. For orientation: MRT last means a mean duration of stay, worked out from the concentration-time curve. As usually defined, the Tmax is the time from dosing to the highest level. What is called half-life is how long it takes for the measured level to halve. Read a high half-life as slow decline.

In the case of `COc1cc(/C=C/C(=O)CC(=O)/C=C/c2ccc(O)c(OC)c2)ccc1O` [Cur, Curcumin], the “release after 72 hours (in words)” value in data set [1] is on record as “completed its release/diffusion”. For the same compound, the IC50 in the data set with HT-29 cells [2] was 28.5 µg/mL (≈ 77.4 µM). Moreover, the “fluorescence of cells (cell uptake)” value in the data set with HT-29 cells [3] was “relatively faint”. Also, in data set [4] (male, Sprague Dawley, rat, po), the Cmax was 11000 ± 1170 ng/mL, the MRT last came to 4.33 ± 0.67 h, the Tmax was 1 h and the half-life is 0.9 ± 0.89 h. For the same compound, the “AUC0–24 hours” value in data set [4] (oral) turned out to be 65120 ± 7420 ng·h/mL.
